Assay results as given in paper PMC9653025 (Drug Design, Development and Therapy, 2022).
Read-outs that look alike come from different tables or passages of the source.

Assays:
[1] = type: in vivo, healthy Chinese subjects; details: single oral 100 mg imrecoxib, plasma
In short: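 Open-label parallel Phase I study in healthy Chinese adults aged 18–85 y, BMI 19–28 kg/m2, 1:1 sex. Single 100 mg tablet of test compound taken orally with 240 mL water after a 4 h fast. EDTA blood drawn predose and 0.5–72 h after dosing; plasma stored at −70°C. Parent compound plus hydroxyl and carboxyl metabolites measured by LC-MS/MS (C18, MRM, acetonitrile precipitation, internal standard). Non-compartmental analysis; group geometric mean ratios with 90% CI.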

[2] = Safety and tolerability; type: in vivo, healthy Chinese subjects
In short: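 Single 100 mg oral tablet given after fasting; subjects kept in a supervised Phase I ward until 72 h post-dose. Tolerability tracked through adverse-event monitoring, physical examinations, haematology, blood biochemistry, urinalysis and 12-lead ECG; clinical laboratory tests run in a CAP-accredited hospital laboratory. Elderly and non-elderly groups assessed in parallel.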

[3] = system: COX-1/COX-2; details: cited from earlier work
[4] = healthy subjects, single oral dose 30, 60, 90 and 200mg imrecoxib; cited from earlier work
[5] = Elderly Group (N=9), single oral 100 mg imrecoxib
[6] = Elderly Group (N=9), single oral 100 mg imrecoxib, subjects (%)
[7] = Non-Elderly Group (N=10), single oral 100 mg imrecoxib
[8] = Non-Elderly Group (N=10), single oral 100 mg imrecoxib, subjects (%)

## CCCN1CC(c2ccc(S(C)(=O)=O)cc2)=C(c2ccc(C)cc2)C1=O [M0, imrecoxib]
[1]; Group A (N=10), non-elderly
  Geometric Mean AUC0-∞: 148 h*ng/m
[1]; Group B (N=9), elderly
  Geometric Mean AUC0-∞: 193 h*ng/m
[1]; elderly (B) / non-elderly (A)
  Geometric Mean Ratio B/A of AUC0-t: 134%
  Geometric Mean Ratio B/A of AUC0-∞: 130%
  Geometric Mean Ratio B/A of Cmax: 139%
[2]; [5]
  All adverse events, Severity Grade I: 2
  Aspartate transaminase increased, Severity Grade I: 1
  Aspartate transaminase increased, Severity Grade II: 0
  Aspartate transaminase increased, Severity Grade III: 0
  Blood bilirubin increased, Severity Grade I: 1
  Blood bilirubin increased, Severity Grade II: 0
  Blood bilirubin increased, Severity Grade III: 0
  Blood glucose increased, Severity Grade I: 0
  Blood glucose increased, Severity Grade II: 0
  Blood glucose increased, Severity Grade III: 0
  White blood cell increased, Severity Grade I: 0
  White blood cell increased, Severity Grade II: 0
  White blood cell increased, Severity Grade III: 0
[2]; [6]
  Acute upper respiratory infection, Incidence (%): 0(0.0%)
  All adverse events, Incidence (%): 2(22.2%)
  Aspartate transaminase increased, Incidence (%): 1(11.1%)
  Blood bilirubin increased, Incidence (%): 1(11.1%)
  Blood glucose increased, Incidence (%): 0(0.0%)
  Fibrinogen decreased, Incidence (%): 0(0.0%)
  White blood cell increased, Incidence (%): 0(0.0%)
[2]; [7]
  All adverse events, Severity Grade I: 2
  Aspartate transaminase increased, Severity Grade I: 0
  Aspartate transaminase increased, Severity Grade II: 0
  Aspartate transaminase increased, Severity Grade III: 0
  Blood bilirubin increased, Severity Grade I: 0
  Blood bilirubin increased, Severity Grade II: 0
  Blood bilirubin increased, Severity Grade III: 0
  Blood glucose increased, Severity Grade I: 1
  Blood glucose increased, Severity Grade II: 0
  Blood glucose increased, Severity Grade III: 0
  Fibrinogen decreased, Severity Grade I: 1
  White blood cell increased, Severity Grade I: 1
  White blood cell increased, Severity Grade II: 0
  White blood cell increased, Severity Grade III: 0
[2]; [8]
  Aspartate transaminase increased, Incidence (%): 0(0.0%)
  Blood bilirubin increased, Incidence (%): 0(0.0%)
[2]; both groups, recovered without any medical intervention
  Severity of all the AEs: mild
[2]; both groups, single oral 100 mg imrecoxib
  Gastrointestinal, cardiovascular or renal side effects observed: No concomitant gastrointestinal, cardiovascular or renal side effects
[2]; elderly group
  AEs considered to be ADRs: Increased aspartate transaminase and blood bilirubin
[2]; non-elderly and elderly healthy subjects, oral
  Tolerability: well tolerated
[2]; non-elderly group
  AEs regarded as adverse drug reaction (ADR): increased blood glucose
[3]
  IC50COX-1/IC50COX-2 value: 6.39
  IC50COX-1/IC50COX-2 value relative to celecoxib: 77%
[4]
  Dose dependence of pharmacokinetics: linear dynamic characteristics
  Tmax: about 2 hours

## CS(=O)(=O)c1ccc(C2=C(c3ccccc3)C(=O)OC2)cc1 [rofecoxib]
[3]
  IC50COX-1/IC50COX-2 value: above 213
